Measurements reported in ChEMBL document CHEMBL1132401, “Glycosylation of fluoroquinolones through direct and oxygenated polymethylene linkages as a sugar-mediated active transport system for antimicrobials” (1999).
Converted amounts (≈) assume the structure as drawn.

How the values were obtained:
[1] = system: Enterococcus faecalis; assay: Minimum concentration required to prevent the growth of nonresistant stock strain Enterococcus faecalis 29212 from American Type Culture Collection (ATCC); type: functional
In short: (§1)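 Agar dilution susceptibility testing per NCCLS guidelines against resistant clinical isolates, with nonresistant ATCC stock strains run as controls. Plates were read at 19–24 h of incubation. MIC reported in µg/mL.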

[2] = system: Listeria monocytogenes; assay: Minimum concentration required to prevent the growth of Listeria monocytogenes strain A0182; type: functional
In short: (§2)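 Agar dilution susceptibility testing per NCCLS guidelines, covering clinical isolates (including resistant phenotypes) and nonresistant ATCC stock strains as controls. Plates read after 19–24 h of incubation. MIC reported in μg/mL.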

[3] = system: Staphylococcus aureus; assay: Minimum concentration required to prevent the growth of nonresistant stock strain Staphylococcus aureus 29213 from American Type Culture Collection (ATCC)
[4] = system: Enterococcus faecalis; assay: Minimum concentration required to prevent the growth of vancomycin resistant (VanB) Enterococcus faecalis strain A1081; type: functional; in short: as §1
[5] = system: Staphylococcus aureus; assay: Minimum concentration required to prevent the growth of multiply resistant (MRSA) and cipro resistant (Cipro-R) Staphylococcus aureus strain A2800; type: functional; in short: as §1
[6] = system: Enterococcus faecalis; assay: Minimum concentration required to prevent the growth of vancomycin resistant (VanA) Enterococcus faecalis strain A0401; type: functional; in short: as §1
[7] = system: Staphylococcus aureus; assay: Minimum concentration required to prevent the growth of multiply resistant (MRSA) and cipro resistant (Cipro-R) Staphylococcus aureus strain A2043; type: functional; in short: as §1
[8] = system: Staphylococcus aureus; assay: Minimum concentration required to prevent the growth of multiply resistant (MRSA) Staphylococcus aureus strain A0170; type: functional; in short: as §1
[9] = system: Escherichia coli; assay: Minimum concentration required to prevent the growth of cipro resistant (Cipro-R) Escherichia coli strain AA; type: functional; in short: as §2
[10] = system: Staphylococcus epidermidis; assay: Minimum concentration required to prevent the growth of multiply resistant Staphylococcus epidermidis (MRSE) and cipro resistant (Cipro-R) coag.-neg. Staph. A0247; type: functional; in short: as §1
[11] = system: Staphylococcus epidermidis; assay: Minimum concentration required to prevent the growth of multiply resistant Staphylococcus epidermidis (MRSE) and cipro resistant (Cipro-R) coag.-neg. Staph. A0248; type: functional; in short: as §1
[12] = system: Enterococcus faecalis; assay: Minimum concentration required to prevent the growth of vancomycin resistant (VanB) Enterococcus faecalis strain A1079; type: functional; in short: as §1
[13] = system: Staphylococcus aureus; assay: Minimum concentration required to prevent the growth of multiply resistant (MRSA) Staphylococcus aureus strain A0171; type: functional; in short: as §1
[14] = system: Enterococcus faecium; assay: Minimum concentration required to prevent the growth of nonresistant stock strain Enterococcus faecium 19434 from American Type Culture Collection (ATCC); type: functional; in short: as §2
[15] = system: Escherichia coli; assay: Minimum concentration required to prevent the growth of cipro resistant (Cipro-R) Escherichia coli strain A3529; type: functional; in short: as §2
[16] = system: Pseudomonas aeruginosa; assay: Minimum concentration required to prevent the growth of Pseudomonas aeruginosa strain 28215; type: functional; in short: as §2
[17] = system: Enterococcus faecalis; assay: Minimum concentration required to prevent the growth of high level gentamicin and beta- lactamase resistant (HLGR, BLA+) Enterococcus faecalis strain A0089; type: functional; in short: as §1
[18] = system: Enterococcus faecalis; assay: Minimum concentration required to prevent the growth of high level gentamicin and beta- lactamase resistant (HLGR, BLA+) Enterococcus faecalis strain A0090; type: functional; in short: as §1
[19] = system: Listeria monocytogenes; assay: Minimum concentration required to prevent the growth of Listeria monocytogenes strain A0183; type: functional; in short: as §2
[20] = system: Enterococcus faecalis; assay: Minimum concentration required to prevent the growth of nonresistant stock strain Enterococcus faecalis 51299 from American Type Culture Collection (ATCC); type: functional; in short: as §1
[21] = system: Pseudomonas aeruginosa; assay: Minimum concentration required to prevent the growth of Pseudomonas aeruginosa strain 28245; type: functional; in short: as §2
[22] = system: Escherichia coli; assay: Minimum concentration required to prevent the growth of cipro resistant (Cipro-R) Escherichia coli strain A3228; type: functional; in short: as §2
[23] = system: Staphylococcus epidermidis; assay: Minimum concentration required to prevent the growth of multiply resistant Staphylococcus epidermidis (MRSE) coag.-neg. Staph. A0245; type: functional; in short: as §1
[24] = system: Staphylococcus epidermidis; assay: Minimum concentration required to prevent the growth of multiply resistant Staphylococcus epidermidis (MRSE) coag.-neg. Staph. A0244; type: functional; in short: as §1
[25] = system: Enterococcus faecalis; assay: Minimum concentration required to prevent the growth of vancomycin resistant (VanA) Enterococcus faecalis strain A0402; type: functional; in short: as §1
[26] = system: Escherichia coli; assay: Minimum concentration required to prevent the growth of nonresistant stock Escherichia coli strain 25922 from American Type Culture Collection (ATCC); type: functional; conditions: ATCC25922; in short: as §2
[27] = system: Klebsiella oxytoca; assay: Minimum concentration required to prevent the growth of cipro resistant (Cipro-R) Klebsiella oxytoca strain A3530
[28] = system: Klebsiella pneumoniae; assay: Minimum concentration required to prevent the growth of cipro resistant (Cipro-I) Klebsiella pneumoniae strain AM; type: functional; in short: as §1
[29] = system: Enterococcus faecium; assay: Minimum concentration required to prevent the growth of vancomycin resistant (VanB) Enterococcus faecium strain A1087; type: functional; in short: as §1
[30] = system: Enterococcus faecium; assay: Minimum concentration required to prevent the growth of vancomycin resistant (VanA) Enterococcus faecium strain A1745; type: functional; in short: as §1
[31] = system: Enterococcus faecium; assay: Minimum concentration required to prevent the growth of vancomycin resistant (VanB) Enterococcus faecium strain A0803; type: functional; in short: as §1
[32] = system: Klebsiella oxytoca; assay: Minimum concentration required to prevent the growth of cipro resistant (Cipro-I) Klebsiella oxytoca strain A3530; type: functional; in short: as §1
[33] = system: Staphylococcus epidermidis; assay: Minimum concentration required to prevent the growth of multiply resistant Staphylococcus epidermidis (MRSE) and cipro resistant (Cipro-R) coag.-neg. Staph. A0247
[34] = Enterococcus faecalis, read-out: MIC
[35] = Enterococcus faecium, read-out: MIC

Compound | MIC [1] [µg/mL] | MIC [2] [µg/mL] | MIC [3] [µg/mL] | MIC [4, 34] [µg/mL] | MIC [5] [µg/mL] | MIC [6, 34] [µg/mL] | MIC [7] [µg/mL] | MIC [8] [µg/mL] | MIC [9] [µg/mL] | MIC [11] [µg/mL] | MIC [13] [µg/mL] | MIC [15] [µg/mL] | MIC [16] [µg/mL] | MIC [19] [µg/mL] | MIC [21] [µg/mL] | MIC [22] [µg/mL] | MIC [23] [µg/mL] | MIC [24] [µg/mL] | MIC [26] [µg/mL] | MIC [28] [µg/mL] | further results
O=C(O)c1cn(C2CC2)c2cc(N3CCN(CCO[C@@H]4O[C@@H](CO)[C@H](O)[C@H](O)[C@@H]4O)CC3)c(F)cc2c1=O | 32 (≈ 59.5 µM) | > 32 | 8 (≈ 14.9 µM) | 16 (≈ 29.8 µM) | > 32 | > 32 | > 32 | 8 (≈ 14.9 µM) | > 32 | > 32 | 8 (≈ 14.9 µM) | > 32 | 16 (≈ 29.8 µM) | > 32 | > 32 | > 32 | 16 (≈ 29.8 µM) | 32 (≈ 59.5 µM) | 1 (≈ 1.86 µM) | > 32 | MIC [10]: > 32 µg/mL; MIC [12]: 32 µg/mL (≈ 59.5 µM); MIC [14, 35]: > 32 µg/mL; MIC [17, 34]: > 32 µg/mL; MIC [18]: 32 µg/mL (≈ 59.5 µM); MIC [20, 34]: 32 µg/mL (≈ 59.5 µM); MIC [25, 34]: 32 µg/mL (≈ 59.5 µM); MIC [27]: > 32 µg/mL
O=C(O)c1cn(C2CC2)c2cc(N3CCN(CCO[C@@H]4O[C@@H](CO)[C@@H](O)[C@H](O)[C@@H]4O)CC3)c(F)cc2c1=O | 32 (≈ 59.5 µM) | > 32 | 16 (≈ 29.8 µM) | 16 (≈ 29.8 µM) | > 32 | > 32 | > 32 | 4 (≈ 7.44 µM) | > 32 | > 32 | 8 (≈ 14.9 µM) | > 32 | 32 (≈ 59.5 µM) | > 32 | > 32 | > 32 | 16 (≈ 29.8 µM) | 32 (≈ 59.5 µM) | 2 (≈ 3.72 µM) | > 32 | MIC [10]: > 32 µg/mL; MIC [12]: 32 µg/mL (≈ 59.5 µM); MIC [14, 35]: > 32 µg/mL; MIC [17, 34]: > 32 µg/mL; MIC [18]: 32 µg/mL (≈ 59.5 µM); MIC [20, 34]: 16 µg/mL (≈ 29.8 µM); MIC [25, 34]: 32 µg/mL (≈ 59.5 µM); MIC [27]: > 32 µg/mL
O=C(O)c1cn(C2CC2)c2cc(N3CCN(C4OC(CO)C(O)C(O)C4O)CC3)c(F)cc2c1=O (stereo in doubt; form 3) |  | 2 (≈ 4.05 µM) |  |  | > 32 |  | > 32 | 0.5 (≈ 1.01 µM) | 8 (≈ 16.2 µM) | > 32 | 0.5 (≈ 1.01 µM) | 32 (≈ 64.8 µM) | 0.5 (≈ 1.01 µM) | 2 (≈ 4.05 µM) | 4 (≈ 8.11 µM) | > 32 | 0.5 (≈ 1.01 µM) | 1 (≈ 2.03 µM) | < 0.03 | 4 (≈ 8.11 µM) | MIC [29]: 4 µg/mL (≈ 8.11 µM); MIC [4]: 1 µg/mL (≈ 2.03 µM); MIC [30]: > 32 µg/mL; MIC [10]: > 32 µg/mL; MIC [31]: 4 µg/mL (≈ 8.11 µM); MIC [14]: 8 µg/mL (≈ 16.2 µM); MIC [32]: 8 µg/mL (≈ 16.2 µM)
O=C(O)c1cn(C2CC2)c2cc(N3CCN(C4OC(CO)C(O)C(O)C4O)CC3)c(F)cc2c1=O (stereo in doubt; form 2) |  | 2 (≈ 4.05 µM) |  |  |  |  |  | 0.5 (≈ 1.01 µM) | 8 (≈ 16.2 µM) |  | 0.5 (≈ 1.01 µM) | 32 (≈ 64.8 µM) | 0.5 (≈ 1.01 µM) | 2 (≈ 4.05 µM) | 4 (≈ 8.11 µM) |  | 0.5 (≈ 1.01 µM) | 1 (≈ 2.03 µM) |  | 2 (≈ 4.05 µM) | MIC [4]: 0.5 µg/mL (≈ 1.01 µM); MIC [30]: > 32 µg/mL; MIC [6]: 2 µg/mL (≈ 4.05 µM); MIC [31]: 2 µg/mL (≈ 4.05 µM); MIC [14]: 8 µg/mL (≈ 16.2 µM); MIC [17]: 1 µg/mL (≈ 2.03 µM); MIC [20]: 1 µg/mL (≈ 2.03 µM); MIC [32]: 8 µg/mL (≈ 16.2 µM); MIC [25]: 1 µg/mL (≈ 2.03 µM)
O=C(O)c1cn(C2CC2)c2cc(N3CCN(CCCO[C@@H]4O[C@@H](CO)[C@@H](O)[C@H](O)[C@@H]4O)CC3)c(F)cc2c1=O | 8 (≈ 14.5 µM) | 8 (≈ 14.5 µM) | 4 (≈ 7.25 µM) | 4 (≈ 7.25 µM) | > 32 | 8 (≈ 14.5 µM) | > 32 | 4 (≈ 7.25 µM) | > 32 | > 32 | 4 (≈ 7.25 µM) | > 32 | 4 (≈ 7.25 µM) | 8 (≈ 14.5 µM) | 32 (≈ 58 µM) | > 32 | 4 (≈ 7.25 µM) | 8 (≈ 14.5 µM) | 0.12 (≈ 0.218 µM) | 16 (≈ 29 µM) | MIC [29, 35]: 32 µg/mL (≈ 58 µM); MIC [33]: > 32 µg/mL; MIC [31, 35]: 16 µg/mL (≈ 29 µM); MIC [12]: 8 µg/mL (≈ 14.5 µM); MIC [14, 35]: > 32 µg/mL; MIC [17, 34]: 8 µg/mL (≈ 14.5 µM); MIC [18]: 4 µg/mL (≈ 7.25 µM); MIC [20, 34]: 8 µg/mL (≈ 14.5 µM); MIC [25, 34]: 8 µg/mL (≈ 14.5 µM); MIC [27]: > 32 µg/mL
O=C(O)c1cn(C2CC2)c2cc(N3CCN(CCCO[C@@H]4O[C@@H](CO)[C@H](O)[C@H](O)[C@@H]4O)CC3)c(F)cc2c1=O | 16 (≈ 29 µM) | 32 (≈ 58 µM) | 16 (≈ 29 µM) | 16 (≈ 29 µM) | > 32 | 32 (≈ 58 µM) | > 32 | 8 (≈ 14.5 µM) | > 32 | > 32 | 16 (≈ 29 µM) | > 32 | 16 (≈ 29 µM) | 32 (≈ 58 µM) | > 32 | > 32 | 8 (≈ 14.5 µM) | 32 (≈ 58 µM) | 0.25 (≈ 0.453 µM) | > 32 | MIC [10]: > 32 µg/mL; MIC [12]: 16 µg/mL (≈ 29 µM); MIC [14, 35]: > 32 µg/mL; MIC [17, 34]: 32 µg/mL (≈ 58 µM); MIC [18]: 16 µg/mL (≈ 29 µM); MIC [20, 34]: 16 µg/mL (≈ 29 µM); MIC [25, 34]: 32 µg/mL (≈ 58 µM); MIC [27]: > 32 µg/mL
